From ChEMBL document CHEMBL4406862, “Chalcone derivatives targeting mitosis: synthesis, evaluation of antitumor activity and lipophilicity” (Eur J Med Chem, 2019)
Calls of active or inactive are those of the source. The rule behind the calls is not given here.

Legend:
[1] = n-Octanol/water partition coefficient, log P of the compound incubated for 30 mins by spectrophotometry; assay type: physicochemical
MCF7 = assay: Antiproliferative activity against human MCF7 cells assessed as reduction in cell viability incubated for 48 hrs by sulforhodamine B assay; assay type: functional; settings: MCF7, 48 h
Summary of the method: (§1)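 Cells in RPMI-1640 with 5% FBS, 37 °C, 5% CO2; seeded 0.05×10^6 cells/well, 24 h, then two-fold serial dilutions from 0 to 150 μM (DMSO up to 0.25%) for 48 h. TCA fixation, SRB stain 30 min, dye solubilized in 10 mM Tris, absorbance 515 nm. GI50 from dose-response curve; mean ± SD, at least three independent experiments in duplicate.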

NCI-H460 [2] = assay: Antiproliferative activity against human NCI-H460 cells assessed as reduction in cell viability incubated for 48 hrs by sulforhodamine B assay; assay type: functional; settings: NCI-H460, 48 h; summary of the method: as §1
[3] = Antiproliferative activity against human A375-C5 cells assessed as reduction in cell viability incubated for 48 hrs by sulforhodamine B assay; assay type: functional; settings: A375-C5, 48 h; summary of the method: as §1
[4] = Lipophilicity, log k of compound in DMPC/buffer incubated for 30 mins by spectrophotometry; assay type: physicochemical; settings: 0.5 h
Summary of the method: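 DMPC liposomes made by thin-film hydration in HEPES buffer, extruded at 40 °C. Fixed compound concentration with DMPC 50–1000 μM, incubated 30 min at 37 °C, pH 7.4; spectra 250–500 nm against compound-free references. Second-derivative values fitted (nonlinear least squares) versus lipid concentration to give Kp; lipid molar volume 0.66 L mol⁻¹; mean ± SD of at least three experiments.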

NCI-H460 [5] = assay: Induction of mitotic arrest in human NCI-H460 cells assessed as decrease in chromosome align at metaphase plate at 3 times of GI50 incubated for 15 hrs by DAPI staining based fluorescence microscopy; assay type: functional, cell-based
Summary of the method: (§2)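 NCI-H460 on poly-L-lysine coverslips treated 15 h at 3×GI50; fixed in 2% paraformaldehyde, 0.5% Triton X-100 permeabilization, 10% FBS blocking; mouse anti-α-tubulin (1:2500) then Alexa Fluor 488 secondary (1:1500); DAPI 2 µg/mL. Fluorescence microscopy of spindles; multipolar spindles as percentage of total spindles; mean ± SD, three independent experiments.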

NCI-H460 [6] = assay: Induction of mitotic arrest in human NCI-H460 cells assessed as abnormal mitotic spindle morphology at 3 times of GI50 incubated for 15 hrs by immunostaining based fluorescence microscopy; assay type: functional, cell-based; summary of the method: as §2
NCI-H460 [7] = assay: Induction of mitotic arrest in human NCI-H460 cells assessed as condensed chromosome at 3 times of GI50 incubated for 15 hrs by DAPI staining based phase contrast microscopy; assay type: functional, cell-based
Summary of the method: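 NCI-H460 treated 15 h at 3×GI50; DAPI staining of DNA viewed to detect condensed chromosomes of mitotic cells.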

NCI-H460 [8] = assay: Induction of mitotic arrest in human NCI-H460 cells assessed as mitotic index at 3 times of GI50 incubated for 15 hrs by DAPI staining based phase contrast microscopy (reference value: 11.3 %); assay type: functional
NCI-H460 [9] = assay: Induction of mitotic arrest in human NCI-H460 cells assessed as accumulation of bright round shape cells at 3 times of GI50 incubated for 15 hrs by phase contrast microscopy; assay type: functional, cell-based
NCI-H460 [10] = assay: Cytotoxicity against human NCI-H460 cells assessed as reduction in cell viability at 25 nM incubated for 48 hrs by MTT assay; assay type: functional, cell-based
Summary of the method: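 MTT 0.5 mg/ml in serum-free medium 4 h; formazan dissolved in isopropanol/Triton/HCl 2 h; absorbance 570 nm. Viability relative to untreated cells; mean ± SD of at least three independent experiments.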

NCI-H460 [11] = assay: Induction of mitotic arrest in human NCI-H460 cells assessed as mitotic index 1 uM incubated for 15 hrs by DAPI staining based phase contrast microscopy (reference value: 11.3 %); assay type: functional
NCI-H460 [12] = assay: Induction of mitotic arrest in human NCI-H460 cells assessed as accumulation of bright round shape cells at 1 uM incubated for 15 hrs by phase contrast microscopy; assay type: functional, cell-based

| SMILES | logP at 0.5 h [1] | GI50 (MCF7) [µM] | GI50 (NCI-H460 [2]) [µM] | GI50 [3] [µM] | log Kp [4] | Activity (NCI-H460 [5]) | Activity (NCI-H460 [6]) | Activity (NCI-H460 [7]) | Activity (NCI-H460 [8]) | Activity (NCI-H460 [9]) | Activity (NCI-H460 [10]) | Activity (NCI-H460 [11]) [%] | Activity (NCI-H460 [12]) |
| --- | --- | --- | --- | --- | --- | --- | --- | --- | --- | --- | --- | --- | --- |
| O=C(/C=C/c1ccc(Cl)c(Cl)c1)c1cccs1 | 4.35 | 12.1 | 8.44 | 7.25 | 2.77 |  |  |  |  |  |  |  |  |
| COc1ccc(C(=O)/C=C/c2cc(Cl)cc(Cl)c2)cc1OC | 4.54 | 8.41 | 9.61 | 4.51 | 4.1 |  |  |  |  |  |  |  |  |
| COc1cc(/C=C/C(=O)c2cc3cccc(O)c3o2)cc(OC)c1OC | 3.22 | 9.75 | 8.35 | 8.57 | 4.29 | Active | Active | Active | 25.8 - 49.37% | Active |  |  |  |
| CC(=O)O[C@H]1C(=O)[C@@]2(C)[C@H]([C@H](OC(=O)c3ccccc3)[C@]3(O)C[C@H](OC(=O)[C@H](O)[C@@H](NC(=O)c4ccccc4)c4ccccc4)C(C)=C1C3(C)C)[C@]1(OC(C)=O)CO[C@@H]1C[C@@H]2O |  |  |  |  |  |  |  |  |  |  | inactive |  |  |
| COc1cc(/C=C/C(=O)c2cc(C)cs2)cc(OC)c1OC | 3.29 | 3.26 | 3.02 | 3.21 | 3.54 |  |  |  |  |  |  |  |  |
| COc1cc(/C=C/C(=O)c2cccs2)cc(OC)c1 | 3.14 | 7.7 | 7.12 | 4.15 | 3.41 |  |  |  |  |  |  |  |  |
| Cc1csc(C(=O)/C=C/c2cc(Cl)cc(Cl)c2)c1 | 4.67 | 12.2 | 11.8 | 7.14 | 4.43 |  |  |  |  |  |  |  |  |
| COc1cc(OC)c(OC)cc1/C=C/C(=O)c1cccs1 | 3.02 | 12.6 | 13.6 | 11.1 | 3.49 |  |  |  |  |  |  |  |  |
| COc1cc(/C=C/C(=O)c2cccs2)cc(OC)c1OC | 2.99 | 5.95 | 5.06 | 3.63 | 3.49 |  |  |  |  |  |  |  |  |
| COc1ccc(C(=O)/C=C/c2cc(OC)c(OC)c(OC)c2)cc1OC | 3.22 | 3.97 | 5.6 | 2.89 | 3.3 |  |  |  |  |  |  |  |  |
| Cc1csc(C(=O)/C=C/c2ccc(Cl)c(Cl)c2)c1 | 4.65 | 22.5 | 15.5 | 12.1 | 2.8 |  |  |  |  |  |  |  |  |
| COc1cc(/C=C/C(=O)c2cc(C)cs2)cc(OC)c1 | 3.43 | 4.28 | 4.44 | 3.33 | 3.52 |  |  |  |  |  |  |  |  |
| COc1cc(OC)c(OC)cc1/C=C/C(=O)c1cc(C)cs1 | 3.31 | 10.1 | 7.48 | 6.96 | 3.6 |  |  |  |  |  |  |  |  |
| COC(=O)Nc1nc2cc(C(=O)c3cccs3)ccc2[nH]1 [NOCODAZOLE] |  |  |  |  |  |  |  |  |  |  |  | 73.1 | Active |
| COc1cc(C2OC2C(=O)c2cccs2)cc(OC)c1OC (stereo not drawn) | 2.51 | 59.9 | 61.8 | 38.5 | 2.8 |  |  |  |  |  |  |  |  |
| COc1cc(/C=C/C(=O)c2cc3ccccc3s2)cc(OC)c1OC | 4.19 | 6.89 | 6.61 | 6.9 | 3.68 | Active | Active | Active | 25.8 - 49.37% | Active |  |  |  |
| COc1cc(-c2cc(-c3cccs3)n[nH]2)cc(OC)c1OC | 2.99 | > 37.5 | > 37.5 | > 37.5 | 3.16 |  |  |  |  |  |  |  |  |
| O=C(/C=C/c1cc(Cl)cc(Cl)c1)c1cccs1 | 4.38 | 11.7 | 8.34 | 5.38 | 4.33 |  |  |  |  |  |  |  |  |
| COc1ccc(/C=C/C(=O)c2cccs2)cc1OC | 3.07 | 23.9 | 17.8 | 17.8 | 3.62 |  |  |  |  |  |  |  |  |
| COc1ccc(/C=C/C(=O)c2ccc(OC)c(OC)c2)cc1OC | 3.27 | 13.2 | 8.95 | 3.81 | 3.51 |  |  |  |  |  |  |  |  |
| COc1cc(/C=C/C(=O)c2ccc(OC)c(OC)c2)cc(OC)c1 | 3.35 | 6.49 | 10.8 | 3.45 | 3.29 |  |  |  |  |  |  |  |  |
| COc1cc(-c2cc(-c3cc(C)cs3)n[nH]2)cc(OC)c1OC | 3.27 | 16.3 | 16.1 | 16.1 | 4.04 |  |  |  |  |  |  |  |  |
| COc1ccc(C(=O)/C=C/c2ccc(Cl)c(Cl)c2)cc1OC | 4.52 | 15.1 | 27.7 | 4.14 | 3.14 |  |  |  |  |  |  |  |  |
| COc1cc(C2OC2C(=O)c2cc(C)cs2)cc(OC)c1OC (stereo not drawn) | 2.5 | 14 | 16.9 | 6.63 | 3.75 |  |  |  |  |  |  |  |  |
| COc1ccc(/C=C/C(=O)c2cc(C)cs2)cc1OC | 3.4 | 10.8 | 15.3 | 11.3 | 3.72 |  |  |  |  |  |  |  |  |
| COc1cc(OC)c(OC)cc1/C=C/C(=O)c1ccc(OC)c(OC)c1 | 3.24 | 8.52 | 8.74 | 7.1 | 3.35 |  |  |  |  |  |  |  |  |
